Experimental findings from ChEMBL document CHEMBL1255315, “The hepatitis C virus replicon presents a higher barrier to resistance to nucleoside analogs than to nonnucleoside polymerase or protease inhibitors” (Antimicrob Agents Chemother, 2008) are described below.

pEC50: −log10 of the molar value.

Data set [1] in a line: Cytotoxicity against human HuH7 cells. The format is cell-based, Huh-7. Summed up:
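Viability of the stable GT 1b Con1 replicon cells was measured by MTT or WST-1 assay to give CC50, the 50% cytotoxic concentration. The number of experiments matched the EC50 determinations, and values are reported as mean ± SD.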

The subject of data set [2] is Hepatitis C virus. Put plainly: Antiviral activity against Hepatitis C virus subtype 1b Con1 infected in human HuH7 cells after 3 days by luciferase reporter gene assay. The following applies: Con1, Huh-7, 72 h. Format: functional, organism-based, Hepacivirus hominis. Summed up: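 Huh7-derived 2209-23 cells stably carrying a GT 1b Con1 subgenomic replicon encoding Renilla luciferase, incubated with compound for 3 days. The EC50 is the concentration that reduces reporter luciferase activity by 50% versus untreated controls. Values are reported as mean ± SD over repeated experiments, with the number of experiments differing by compound.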
(In a reporter assay the amount or activity of a reporter protein is the signal.)

The test system of data set [3] is Hepatitis C virus. Nature of the data set: Antiviral activity against HCV infected in human assessed as log reduction in viral load at 4500 […] BID. Format: functional, Hepacivirus hominis.
The subject of data set [4] is Hepatitis C virus. Put plainly: Antiviral activity against HCV subtype 1b infected in human HuH7 cells assessed as number of resistant colonies formed at 15 times EC50 after 3 weeks. The format is functional, Hepacivirus hominis, genotype 1b, Huh-7. Summed up:
(§1)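 Huh7 cells stably carrying a GT 1b subgenomic neoR replicon, seeded at 1 × 10^5 cells/well with 0.5 mg/ml G418, were exposed to one or two inhibitors at multiples of EC50 (from the 3-day Con1 2209-23 luciferase assay). Medium was changed twice weekly, with a 1:4 split at ~95% confluence. After 3 weeks, cells were formaldehyde-fixed and crystal violet-stained, and colonies were counted.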

The subject of data set [5] is Hepatitis C virus. Nature of the data set: Antiviral activity against HCV genotype 1 infected in human assessed as log reduction in viral load at 750 mg administered every 8 hrs for 14 days.
For data set [6], the system named is Hepatitis C virus. Put plainly: Antiviral activity against HCV infected in human assessed as log reduction in viral load at 800 […] SID. Format: functional, Hepacivirus hominis.
Data set [7] deals with Hepatitis C virus. Nature of the data set: Antiviral activity against HCV infected in human assessed as log reduction in viral load measured on day 4 postdose. Format: functional, Hepacivirus hominis.
Data set [8] deals with Hepatitis C virus. Put plainly: Antiviral activity against HCV subtype 1b infected in human HuH7 cells assessed as number of resistant colonies formed at 10 times EC50 after 3 weeks. The format is functional, Hepacivirus hominis, genotype 1b, Huh-7. Summed up:
as §1

In data set [1], `C[C@@]1(O)[C@H](O)[C@@H](CO)O[C@H]1n1ccc(N)nc1=O` had a half-maximal cytotoxic concentration (CC50) greater than 100000 nM. In addition, the negative-log EC50 (pEC50) in the data set with Hepatitis C virus [2] is 5.91.

Consider `CC(C)C(=O)OC[C@@]1(N=[N+]=[N-])O[C@@H](n2ccc(N)nc2=O)[C@H](OC(=O)C(C)C)[C@@H]1OC(=O)C(C)C` [BALAPIRAVIR], for which, in the data set on Hepatitis C virus [3], the FC was 3.7.

Turning to `CCC[C@H](NC(=O)[C@@H]1[C@H]2CCC[C@H]2CN1C(=O)[C@@H](NC(=O)[C@@H](NC(=O)c1cnccn1)C1CCCCC1)C(C)(C)C)C(=O)C(=O)NC1CC1` [TELAPREVIR], the Activity is 93 in the data set with Hepatitis C virus [4] and greater than 4 log10IU/ml in the data set on Hepatitis C virus [5]. Besides, half-maximal cytotoxicity in data set [1] (CC50) was put at 26700 nM. Further, in the data set on Hepatitis C virus [2], the pEC50 was 6.25.

As to `CC(C)[C@H](N)C(=O)O[C@@H]1[C@@H](CO)O[C@@H](n2ccc(N)nc2=O)[C@]1(C)O` [VALOPICITABINE], the FC in the data set with Hepatitis C virus [6] is given as 1.2.

For the compound `CNC(=O)c1c(-c2ccc(F)cc2)oc2cc(N(CCO)S(C)(=O)=O)c(C3CC3)cc12` [NESBUVIR], the FC in the data set with Hepatitis C virus [7] is listed as 1.4. For the same compound, the results for the Activity in the data set with Hepatitis C virus [4] and in the data set on Hepatitis C virus [8] were 36 and 60, respectively. For the same compound, the CC50 in data set [1] was greater than 100000 nM. Moreover, the pEC50 in the data set on Hepatitis C virus [2] is 7.77.

Regarding `[N-]=[N+]=N[C@]1(CO)O[C@@H](n2ccc(N)nc2=O)[C@H](O)[C@@H]1O` [4'-AZIDOCYTIDINE], the CC50 in data set [1] is greater than 100000 nM. For the same compound, in the data set on Hepatitis C virus [2], the pEC50 was 5.89.

The compound `C[C@@]1(F)[C@H](O)[C@@H](CO)O[C@H]1n1ccc(N)nc1=O` came in with a cytotoxic concentration (CC50) in data set [1] greater than 100000 nM. The same compound showed a pEC50 in the data set with Hepatitis C virus [2] of 6.21.

As a reminder, the CC50 is the concentration that lowers cell viability or growth by half. One may read the pEC50 as the EC50 on a negative log10 scale, so that one unit is a factor of ten.
